Among the data in the RNAGym collection of RNA variant scans (doi:10.1126/science.aae0568) are yeast fitness values, retold here.

First the molecules themselves.
B1: tRNA (parent)
chain: GUUCCGUUGGCGUAAUGGUAACGCGUCUCCCUCCUAAGGAGAAGACUGCGGGUUCGAGUCCCGUACGGAACG

This sample holds only a part of the variants without activity.

The variants in the series derive from B1. Kind of series: yeast fitness relative to wild type (ratio to wild type); higher = fitter; tRNA-Arg(CCU), competitive growth, 37 C, YPD. In short, it runs like this: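 A pool of Saccharomyces cerevisiae strains, each with a tRNA-Arg(CCU) gene variant at the native genomic locus, was competed in YPD at 37°C for 24 hours across six parallel replicates. The variants had been chemically synthesised at a 3% per-site mutation rate over 69 sites, and gene amplicons before and after competition were read by 100-nucleotide paired-end sequencing. Darwinian fitness relative to wild type rested on changes in genotype frequencies. Genotypes required ≥ 100 starting reads, and estimates < 0.5 were set to 0.5.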
As for U16A A36G A57U A70G, the yeast fitness was at most 0.5.
Regarding A15C C29U G39C A42U G48C G50U G51C A65U, the yeast fitness was at most 0.5.
With A15C C49G C62U the figure was 0.636; with A15G U19C A37U C49U G51A, 0.555.
As for A15U A20U C24U A65G A70C, the yeast fitness is at most 0.5.
In the case of A15G A20C C60U it was at most 0.5; in that of A15C G17A G18A A36C, at most 0.5; in that of A15U A21C U53C G56C A65G, 0.77.
As for A15U C22G A37G C55G C60G, the yeast fitness is at most 0.5.
Consider A15G A57C, for which the yeast fitness came out at 0.636.
Turning to A15G A57G, the yeast fitness worked out at 0.899.
Consider A15C C29U C31U G67C, for which the yeast fitness came to 0.591.
Consider A15C G67C, for which the yeast fitness was determined as 0.684.
On to A15U A21G C24U C33U A40C A43C C49U C61U, for which the yeast fitness was found to be 0.516.
Consider A15U A40G C46U, for which the yeast fitness was 0.697.
On to A15G C49G C55G, for which the yeast fitness stood at 0.577.
With A15G A42C C46A the figure was at most 0.5; with A15C C29U G39C A42U G50U G51C G63A A65U, at most 0.5; with A15C C24A U53C, at most 0.5.
Take A15G G23A A36G C55A: the yeast fitness is at most 0.5.
Regarding A15G A42C G51C G67C, the yeast fitness is at most 0.5.
With A15G C29G A37C A42U A57G G67A, the yeast fitness is at most 0.5.
Regarding A15G C29A U47G U54A G58A, the yeast fitness was at most 0.5.
In the case of A15U A43U C62U it was 0.611; in that of A15C G50A C60G U64G, at most 0.5.
In the case of A15C C34G C60U it was at most 0.5; in that of A15U G63C C66G, at most 0.5.
In the case of A15G U35C A36G A37G C61G G67C it was at most 0.5; in that of A15U U28G C33U, at most 0.5.
For A15C C27A, the yeast fitness was 0.554.
For the variant U16A A40U, the yeast fitness turned out to be 1.
For A15U C30U A37G, the yeast fitness was at most 0.5.
In the case of A15U G25C C34A, the yeast fitness was 0.941.
Take A15C G58A G68A: the yeast fitness was found to be 0.611.
On to A15G A20C A43U U54A, for which the yeast fitness is at most 0.5.
In the case of A15C G39A A57G C66U it was at most 0.5; in that of A15U C22G G52A A65U, at most 0.5.
As for A15G A21C, the yeast fitness stood at 0.709.
For A15G G17A G48A, the yeast fitness was found to be 0.681.
For A15C A36U A42G U59C C60A, the yeast fitness is at most 0.5.
Regarding A15C U28A C34G A43U G63U U64C, the yeast fitness is at most 0.5.
As for A15U A36C A40U G58C G67C, the yeast fitness was at most 0.5.
As for A15G C49U C61U, the yeast fitness was 0.672.
For the variant A15G C29G C31G A37C C66A, the yeast fitness was at most 0.5.
Turning to U16A A21G C22U G48C G63C, the yeast fitness is at most 0.5.
For the variant A15G C29U, the yeast fitness stood at 0.952.
For A15G G44A G50C, the yeast fitness is at most 0.5.
Regarding A15G U32A A43U, the yeast fitness was 0.603.
With A15C C33U A36U C66U the figure was at most 0.5; with A15C G17C, 0.62; with A15C C33U U47G C49U G52C A70G, 0.585.
Turning to A15G A57U A65U, the yeast fitness is at most 0.5.
In the case of A15C A70C it was 0.751; in that of A15C U19A U64A A65G G67U, at most 0.5; in that of A15U C31U C46G A65G A70U, at most 0.5.
In the case of A15G C33U A40G G51C A57U it was at most 0.5; in that of A15G C24G C31G G50A, at most 0.5; in that of A15G C24G C49U, 0.541.
For A15C A36G U47C C55A, the yeast fitness was at most 0.5.
In the case of A15U C29U, the yeast fitness was 0.749.
As for A15U C30U, the yeast fitness came to 0.859.
As to A15G C30G G63A, the yeast fitness is at most 0.5.
As for A15G G17A C30A C61A, the yeast fitness was at most 0.5.
Consider A15U C24A G25A U47C G52C C61G, for which the yeast fitness is at most 0.5.
In the case of A15C G48A U64G it was 0.593; in that of A15C U26C G56A C61U, at most 0.5.
Regarding A15G A42G C61U, the yeast fitness amounted to 0.579.
Turning to A15G G23A C60U, the yeast fitness is at most 0.5.
As for A15C C30A C34A A42C G56A A57U, the yeast fitness is at most 0.5.
Consider A15U G25A C55G, for which the yeast fitness stood at 0.555.
As for A15C G23C C60U A69G, the yeast fitness was at most 0.5.
In the case of A15G A36C G67C, the yeast fitness is at most 0.5.
As for A15C C24U C66U, the yeast fitness is at most 0.5.
Turning to U16A A20G C27U C29A G41C G63A, the yeast fitness is at most 0.5.
Turning to A15U A20G C30A G63C, the yeast fitness was at most 0.5.
In the case of A15U G44A G58A G68C, the yeast fitness is at most 0.5.
Regarding A15U G38C G39A A43C U59A C60U, the yeast fitness is at most 0.5.
For A15U A65C G67A, the yeast fitness is at most 0.5.
Regarding A15U C29A C34G C62U G68A, the yeast fitness is 0.616.
For A15G G23C, the yeast fitness turned out to be 0.712.
In the case of A15U A20C A43C G51A G56C it was at most 0.5.
With U16A A43C A45G, the yeast fitness turned out to be 0.988.
As to A15G C31G A40U C60G G67A, the yeast fitness was found to be 0.529.
For the variant A15G G17A C33U, the yeast fitness is at most 0.5.
In the case of A15G G17A A69C it was 0.586; in that of A15C U53G, 0.621.
As for A15G A36U U59A, the yeast fitness is at most 0.5.
As to A15U C30U A37G U59A, the yeast fitness was at most 0.5.
Regarding A15C U35A, the yeast fitness was 0.599.
Take A15G G39A A40G A57C: the yeast fitness turned out to be 0.534.
In the case of A15U C22G C31U G50A, the yeast fitness is at most 0.5.
Regarding A15C C29U G68C, the yeast fitness is at most 0.5.
For A15C U47A A65C, the yeast fitness worked out at 0.561.
As for A15G U64A, the yeast fitness was found to be 0.706.
With U16A A21U C33G the figure was at most 0.5; with A15G C22G, 0.893; with A15C U59G, 0.673.
A15C G25C C29U U35C A43U G67C: the yeast fitness is at most 0.5.
With A15G C29G C33A G67A the figure was 0.569.
As to A15C U28C G48C, the yeast fitness is at most 0.5.
Consider U16A A21C C30G A36G G51C G52A, for which the yeast fitness was at most 0.5.
For A15C A20U C31G C62A, the yeast fitness was at most 0.5.
As for A15U A20C U32G A65C, the yeast fitness worked out at 0.537.
Take A15U G39C U47C: the yeast fitness is at most 0.5.
For A15U A57G, the yeast fitness came to 0.927.
Turning to A15U A57C, the yeast fitness turned out to be 0.637.
Turning to A15U A57U A65C, the yeast fitness was 0.586.
In the case of A15C C29G C30G U47C, the yeast fitness is at most 0.5.
For the variant A15U C33U G44C C55A, the yeast fitness is at most 0.5.
Regarding U16A A42U, the yeast fitness is 0.907.
Consider A15G C46G G67A, for which the yeast fitness amounted to 0.623.
As for A15G A37U A40C A43C, the yeast fitness is at most 0.5.
In the case of A15G C24A C66U it was at most 0.5; in that of A15C U28A C34G A43U G68C, at most 0.5; in that of A15U C31U C49U G52A A57U G58C, at most 0.5.
As for A15U A69C, the yeast fitness turned out to be 0.77.
Consider A15C U16A A21G U26A C30U C61A A69U, for which the yeast fitness is 0.575.
For A15G A36G G56U C62U, the yeast fitness was at most 0.5.
Take A15C G44A U53C U64C: the yeast fitness is at most 0.5.
For A15U A20U C27G C49G, the yeast fitness was 0.64.
On to A15G U26G C30U G52A, for which the yeast fitness is at most 0.5.
As to A15G G48A A65C, the yeast fitness turned out to be 0.686.
As for A15G C46G C61G A65G, the yeast fitness came to 0.756.
Turning to A15G C31G G44C C46G, the yeast fitness is 0.647.
On to A15G G17C C33A G56C A65C G68A, for which the yeast fitness is at most 0.5.
Consider U16A A20C, for which the yeast fitness was found to be 1.02.
For A15C G23A A42C G48A G50C, the yeast fitness was at most 0.5.
On to A15U A45C C46A G67A, for which the yeast fitness is at most 0.5.
As to A15C A36U G39A, the yeast fitness is at most 0.5.
As to A15C U54G, the yeast fitness was 0.537.
For A15U C62U, the yeast fitness is 0.787.
Turning to A15C C27U C30U U32G U35A A37C A57U, the yeast fitness was at most 0.5.
With A15C A36U A69U the figure was 0.509; with A15U G17C A45U C49G C55U A70U, at most 0.5.
As to A15C C22A, the yeast fitness was found to be 0.697.
As to A15U C24A G25A U47C G52C A65U, the yeast fitness was at most 0.5.
As to A15G U26G C30U G51U G52A, the yeast fitness is at most 0.5.
With U16A A20C U53C the figure was 0.599.
With A15U C49G C55U A65U the figure was 0.56; with A15U G38C G39A A43C A57U, at most 0.5; with A15U G52C A65U G67C, at most 0.5.
With A15U C22G C31U the figure was 0.536; with A15G C49U, 1.07.
For A15U C66U A70C, the yeast fitness came out at 0.566.
In the case of A15U G25A it was 1; in that of A15U C24U A65G, 0.53; in that of A15U G23A C60G, at most 0.5.
For the variant A15U G25A C33G C62G, the yeast fitness was at most 0.5.
For the variant A15C G17C C31G G50C C62G A70C, the yeast fitness is at most 0.5.
Consider A15C A20G A70C, for which the yeast fitness was 0.6.
Regarding A15C G25A U28A, the yeast fitness is at most 0.5.
In the case of A15U A40G G52C C62G, the yeast fitness is at most 0.5.
A15U A45G C49G: the yeast fitness is at most 0.5.
Regarding U16A A42C A69U, the yeast fitness came to 0.505.
Regarding A15G G58C C62G, the yeast fitness is at most 0.5.
A15G A45U: the yeast fitness was determined as 0.987.
With A15G C24A C46A, the yeast fitness stood at 0.64.
Turning to A15G C31U C60U, the yeast fitness came out at 0.543.
In the case of A15G C34G C46U it was at most 0.5; in that of A15C A21G C22U C49U U53C, at most 0.5.
In the case of A15U A40C C49U it was 0.528; in that of A15G U35C, 0.892.
Take A15C U32A A65C: the yeast fitness is at most 0.5.
With A15G G18A A69U the figure was 0.648; with A15G C30G A42C A43C C46G A65C, at most 0.5.
Regarding A15G C30A C62G, the yeast fitness came out at 0.634.
In the case of A15U C46A G68U A70C, the yeast fitness is at most 0.5.
